# Results collected from several papers.
# Protocols differ between the studies behind these lines.
# ADORA2B: Adenosine receptor A2b (ADORA2B, Homo sapiens, UniProt P29275)
# CFTR: Cystic fibrosis transmembrane conductance regulator (CFTR, Homo sapiens, UniProt P13569)
# PKN3: Serine/threonine-protein kinase N3 (PKN3, Homo sapiens, UniProt Q6P5Z2)
Compound,target,observed,action,technique,concentration,setting,inhibition
COCCOc1ccc(N2CCN(CCn3ncc4c3nc(N)n3nc(-c5ccco5)nc43)CC2)cc1,ADORA2B,ligand displacement,,radioligand,10 µM,cell membranes,25%
CC(=NNC(=O)CNc1ccc2ccccc2c1)c1cc(Br)c(O)c(Br)c1,CFTR,ion current,inhibitor,,50 µM,,100%
CC(C)N1CCCn2c1nc1c2c(=O)n(C)c(=O)n1C,ADORA2B,ligand displacement,,radioligand,10 µM,cell membranes,-4%
Cn1cnc(Br)c1C1=CN(c2ncnc3[nH]cnc23)CCS1,PKN3,enzyme activity,inhibitor,radiometric,50 nM,,29.2%
CC(C)CN1CCCn2c1nc1c2c(=O)n(C)c(=O)n1C,ADORA2B,ligand displacement,,radioligand,10 µM,cell membranes,5%
COc1cc(NC(C)=O)c(Cl)cc1C(=O)Nc1nccs1,ADORA2B,cell-free assay,,,10 µM,,-34.6%
CC(C)(NC(=O)OC1CCCCC1)c1csc(-c2ccc(F)cc2)n1,"N-terminal Xaa-Pro-Lys N-methyltransferase 1 (Homo sapiens, UniProt Q9BV86)",enzyme activity,inhibitor,fluorescence,100 µM,,< 50%
O=C(CNc1cccc2ccccc12)NN=Cc1cc(Br)c(O)c(Br)c1,CFTR,ion current,inhibitor,,50 µM,,87%
CC(C)CC(C)N1CCCn2c1nc1c2c(=O)n(C)c(=O)n1C (stereo not shown),ADORA2B,ligand displacement,,radioligand,10 µM,cell membranes,1%
CC(Nc1ccc2ccccc2c1)C(=O)NN=Cc1cc(Br)c(O)c(Br)c1O (stereo not shown),CFTR,ion current,inhibitor,,50 µM,,91%
CCCC(C)N1CCCn2c1nc1c2c(=O)n(C)c(=O)n1C (stereo not shown),ADORA2B,ligand displacement,,radioligand,10 µM,cell membranes,0%
CC(=O)c1nn(CC(=O)N2C[C@H](F)C[C@H]2C(=O)Nc2cccc(Br)n2)c2ccc(-c3cnc(C)nc3)cc12,"Chymase (CMA1, Homo sapiens, UniProt P23946)",enzyme activity,inhibitor,,10 µM,,-1.2%
O=C(c1ccc(Cl)cc1)N(Cc1ccccc1)C1CCCCC1,ADORA2B,cell-free assay,,,10 µM,,-5.4%
O=C(NN=Cc1cc(Br)c(O)c(Br)c1)C(=O)Nc1ccc2ccccc2c1,CFTR,ion current,inhibitor,,50 µM,,80%
CN(C)C1CCN(CC#Cc2nn(C3CCCC3)c3nc(NCc4ccccc4)ncc23)C1 (stereo not shown),"Dual specificity protein kinase CLK2 (CLK2, Homo sapiens, UniProt P49760)",enzyme activity,inhibitor,FRET,10 µM,,33%
CCC(C)N1CCCn2c1nc1c2c(=O)n(C)c(=O)n1C (stereo not shown),ADORA2B,ligand displacement,,radioligand,10 µM,cell membranes,-9%
O=C(CNc1ccc(Cl)cc1)NN=Cc1cc(Br)c(O)c(Br)c1O,CFTR,ion current,inhibitor,,50 µM,,91%
Oc1cccc(Nc2nc(-c3ccc(F)cc3F)cs2)c1,ADORA2B,cell-free assay,,,10 µM,,-11.9%
CCN(c1cc(C#CCN2CCOCC2)cc(C(=O)NCc2c(C)cc(C)[nH]c2=O)c1C)[C@H]1CC[C@H](N(C)CCOC)CC1,"Histone-lysine N-methyltransferase, H3 lysine-79 specific (DOT1L, Homo sapiens, UniProt Q8TEK3)",enzyme activity,inhibitor,,1 µM,,1%
Cn1cncc1C1=CN(c2ncnc3[nH]cnc23)CCS1,PKN3,enzyme activity,inhibitor,radiometric,50 nM,,18.6%
CCN1CCCn2c1nc1c2c(=O)n(C)c(=O)n1C,ADORA2B,ligand displacement,,radioligand,10 µM,cell membranes,12%
Oc1ncnc2[nH]ncc12,"Xanthine dehydrogenase/oxidase (XDH, Homo sapiens, UniProt P47989)",enzyme activity,inhibitor,absorbance,500 µM,,100%
